According to ChEMBL document CHEMBL1759881, “Synthesis and anti-inflammatory activity of ent-kaurene derivatives” (Eur J Med Chem, 2011):

Key:
RAW264.7 = assay: Antiinflammatory activity in mouse RAW264.7 cells assessed as inhibition of LPS-induced nitric oxide release pretreated for 15 mins before LPS challenge measured after 24 hrs by Griess method; type: functional, cell-based
Method in brief: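 RAW 264.7 cells pre-incubated 15 min with compound (1–25 range in the table; 1, 5, 10, 25, 50 for dose-response) or DMSO vehicle, then LPS 250 ng/ml for 24 h. Nitrite in supernatant measured by Griess reagent, absorbance at 548 nm against NaNO2 standard. IC50 is the concentration giving 50% inhibition of NO release. Means ± SD of three independent experiments in triplicate.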

[1] = Cytotoxicity against LPS-stimulated mouse RAW264.7 cells assessed as cell viability at 1 to 25 uM pretreated for 15 mins before LPS challenge measured after 24 hrs by MTT assay; type: cell-based; conditions: LPS-stimulated RAW264.7 cells, read-out: Activity
Method in brief: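 RAW 264.7 cells plated at 10⁵ cells/well, treated with compound at 1–25 in the presence of LPS 250 ng/ml for 24 h. MTT then added for 4 h at 37 °C, formazan extracted in DMSO, absorbance read at 540 nm. Viability expressed relative to untreated controls. Triplicate wells, at least three independent experiments.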

Row | SMILES | IC50 (RAW264.7) [µM] | viability at 24 h, up to 25 µM [1] [%] | inhibition (RAW264.7)
1 | COC(=O)[C@]1(C)CCC[C@@]2(C)[C@@H]3CC[C@@H]4C[C@@]3(CC[C@@H]21)C[C@]4(C)O | 25 | 52 | –
2 | C=C1C[C@@]23CC[C@H]4[C@@](C)(CCC[C@@]4(C)C(=O)OC)[C@@H]2CC[C@@H]1C3 [KAURENOIC ACID METHYL ESTER] | 25 | 90 | –
3 | C=C1[C@@H]2CC[C@H]3[C@]4(C)CCC[C@@](C)(C(=O)Nc5ccccc5)[C@H]4CC[C@]3(C2)[C@H]1OC(C)=O | > 25 | 85 | –
4 | C=C1[C@@H]2CC[C@H]3[C@]4(C)CCC[C@@](C)(C(=O)O)[C@H]4CC[C@]3(C2)[C@H]1OC(C)=O | > 25 | 58 | –
5 | C=C1[C@@H]2CC[C@H]3[C@]4(C)CCC[C@@](C)(C(=O)OC)[C@H]4CC[C@]3(C2)[C@H]1O | 5 | 97 | Dose-dependent effect
6 | COC(=O)[C@]1(C)CCC[C@@]2(C)C3=CC[C@@H]4C[C@@]3(CC[C@H]12)C[C@]4(O)COC(=O)c1ccco1 | 10 | 99 | –
7 | COC(=O)[C@]1(C)CCC[C@@]2(C)[C@@H]3CC[C@@H]4C[C@@]3(CC[C@@H]21)C[C@]41COS(=O)O1 (stereo partly specified) | > 25 | 60 | –
8 | C[C@@]12CCC[C@@](C)(C(=O)OCc3ccccc3)[C@H]1CC[C@]13CC(=O)O[C@H](CC[C@H]12)C3 | > 25 | 50 | –
9 | COC(=O)[C@]1(C)CCC[C@@]2(C)[C@@H]3CC[C@@H]4C[C@@]3(CC[C@@H]21)C[C@H]4C [DIHYDRO KAURENOIC ACID METHYL ESTER] | > 25 | 72 | –
10 | C=C1C(=O)[C@@]23CC[C@H]4[C@@](C)(CCC[C@@]4(C)C(=O)OC)[C@@H]2CC[C@@H]1C3 | 4 | 32 | –
11 | C=C1C[C@@]23CC[C@@H]4C(C)(C(=O)O)CCC[C@@]4(C)C2=CC[C@@H]1C3 (stereo partly specified) | 15 | 90 | –
12 | COC(=O)[C@]1(C)CCC[C@@]2(C)[C@@H]3CC[C@@H]4C[C@@]3(CC[C@@H]21)CC4=O | > 25 | 98 | –
13 | COC(=O)[C@]1(C)CCC[C@@]2(C)C3=CC[C@@H]4C[C@]3(C=C4C=O)CC[C@H]12 | 25 | 18 | –
14 | COC(=O)[C@]1(C)CCC[C@@]2(C)[C@@H]3CC[C@@H]4C[C@@]3(CC[C@@H]21)C[C@@]4(O)CO | 5 | 69 | –
15 | COC(=O)[C@]1(C)CCCC2(C)[C@@H]3CC[C@@H]4C[C@@]3(CC[C@@H]21)C[C@@]41CO1 (stereo partly specified) | > 25 | 66 | –
16 | COC(=O)[C@]1(C)CCC[C@@]2(C)[C@@H]3CC[C@@H]4C[C@@]3(CC[C@@H]21)C[C@H]4/C=N/O | > 25 | 25 | –
17 | COC(=O)[C@]1(C)CCC[C@@]2(C)[C@@H]3CC[C@@H]4C[C@@]3(CC[C@@H]21)C[C@]4(C)OC | > 25 | 90 | –
18 | COC(=O)[C@]1(C)CCC[C@]2(C)[C@@H]1CC[C@@]13C[C@@H](C[C@@H]4O[C@@]412)[C@]1(CO1)C3 | > 25 | 99 | –
19 | COC(=O)[C@]1(C)CCC[C@@]2(C)[C@@H]3CC[C@@H]4C[C@@]3(CC[C@@H]21)[C@@H](OC(C)=O)C4=O | > 25 | 99 | –
20 | COC(=O)[C@]1(C)CCC[C@@]2(C)[C@@H]3CC[C@@H]4C[C@]3(C=C4C)CC[C@@H]21 | > 25 | 100 | –
21 | C=C1[C@@H]2CC[C@H]3[C@]4(C)CCC[C@@](C)(C(=O)OC)[C@H]4CC[C@]3(C2)[C@H]1OC(=O)CCCCCCCCCCC | > 25 | 95 | –
22 | C=C1C[C@@]23CC[C@@H]4[C@](C)(COC(C)=O)CCC[C@@]4(C)C2=CC[C@@H]1C3 | 10 | 90 | –
23 | C=C1C[C@@]23CC[C@H]4[C@@](C)(CCC[C@@]4(C)C(=O)O)[C@@H]2CCC1C3 (single isomer, unassigned) [KAURENOIC ACID] | > 25 | 70 | –
24 | C=C1C[C@@]23CC[C@H]4[C@@](C)(CCC[C@@]4(C)C(=O)OCc4ccccc4)[C@@H]2CC[C@@H]1C3 [KAURENOIC ACID BENZYL ESTER] | > 25 | 46 | –
25 | COC(=O)[C@]1(C)CCC[C@@]2(C)[C@@H]3CC[C@@H]4C[C@@]3(CC[C@@H]21)C[C@]4(C)Cl | > 25 | 82 | –
26 | C=C1C[C@@]23CC[C@@H]4[C@](C)(COS(=O)OC[C@]5(C)CCC[C@]6(C)[C@@H]5CC[C@]57CC(=C)[C@H](CC[C@H]56)C7)CCC[C@@]4(C)[C@@H]2CC[C@@H]1C3 | > 25 | 99 | –
27 | C[C@@]12CCC[C@@](C)(C(=O)OC[Si](C)(C)C)[C@H]1CC[C@]13CC(=O)O[C@H](CC[C@H]12)C3 | 5 | 95 | Dose-dependent effect

The next lines start with results.

Row | IC50 (RAW264.7) [µM] | SMILES | viability at 24 h, up to 25 µM [1] [%] | inhibition (RAW264.7)
28 | > 25 | C=C1[C@@H]2CC[C@H]3[C@]4(C)CCC[C@@](C)(C(=O)OC)[C@H]4CC[C@]3(C2)[C@H]1OC(C)=O | 40 | –
29 | > 25 | COC(=O)[C@]1(C)CCCC2(C)[C@@H]3CC[C@@H]4C[C@@]3(CC[C@@H]21)C[C@]41CO1 (stereo partly specified) | 90 | –
30 | > 25 | COC(=O)[C@]1(C)CCC[C@@]2(C)[C@@H]3CC[C@@H]4C[C@]3(C=C4/C=N/O)CC[C@@H]21 | 99 | –
31 | 5 | COC(=O)[C@]1(C)CCC[C@@]2(C)[C@@H]3CC[C@@H]4C[C@]3(C=C4C=O)CC[C@@H]21 | 76 | –
32 | > 25 | C=C1C[C@@]23CC[C@@H]4[C@](C)(CO)CCC[C@@]4(C)C2=CC[C@@H]1C3 | 50 | –
33 | 12 | C[C@@]12CCC[C@@](C)(C(=O)OCc3ccccc3)[C@H]1CC[C@]13CC(=O)[C@H](CC[C@H]12)C3 | 95 | –
34 | 17 | COC(=O)[C@]1(C)CCC[C@@]2(C)[C@@H]3CC[C@@H]4C[C@@]3(CC[C@@H]21)C[C@@]41COS(=O)O1 (stereo partly specified) | 95 | –
35 | > 25 | COC(=O)[C@]1(C)CCC[C@@]2(C)[C@@H]3CC[C@@H]4C[C@@]3(CC[C@@H]21)C(=O)[C@@]41CCN=N1 | 48 | –
36 | > 25 | C=C1[C@@H]2CC=C3[C@@](CC[C@@H]4[C@](C)(C(=O)OC)CCC[C@@]34C)(C2)[C@H]1OC(C)=O | 50 | –
37 | > 25 | C=C1C[C@@]23CC[C@@H]4[C@](C)(C(=O)OCc5ccccc5)CCC[C@@]4(C)C2=CC[C@@H]1C3 [GRANDIFLORENIC ACID BENZYL ESTER] | 23 | –
38 | > 25 | COC(=O)[C@]1(C)CCC[C@@]2(C)C3=CC[C@@H]4C[C@@]3(CC[C@H]12)C[C@]4(O)CO | 35 | –
39 | > 25 | C=C1[C@@H]2CC[C@H]3[C@]4(C)CCC[C@@](C)(C(=O)O)[C@H]4CC[C@]3(C2)[C@H]1O | 100 | –
40 | > 25 | COC(=O)[C@]1(C)CCC[C@@]2(C)C3=CC[C@@H]4C[C@@]3(CC[C@H]12)C[C@H]4C | 95 | –
41 | > 25 | COC(=O)[C@]1(C)CCC[C@@]2(C)[C@@H]3CC[C@@H]4C[C@@]3(CC[C@@H]21)C(=O)OC4=O | 95 | –
42 | > 25 | C[C@@]1(CO)CCC[C@]2(C)[C@@H]1CC[C@@]13C[C@@H](CC[C@H]12)[C@@](C)(O)C3 | 95 | –
43 | > 25 | C=C1[C@@H]2CC=C3[C@@](CC[C@@H]4[C@](C)(C(=O)OC)CCC[C@@]34C)(C2)[C@H]1O | 67 | –
44 | > 25 | COC(=O)[C@]1(C)CCC[C@@]2(C)[C@@H]3CC[C@@H]4C[C@@]3(CC[C@@H]21)C[C@H]4C=O | 90 | –
45 | 12 | C=C1C[C@@]23CC[C@@H]4[C@](C)(COC(C)=O)CCC[C@@]4(C)[C@@H]2CC[C@@H]1C3 | 99 | –
46 | > 25 | COC(=O)[C@]1(C)CCC[C@@]2(C)[C@@H]3CC[C@@H]4C[C@@]3(CC[C@@H]21)[C@@H](O)C4=O | 95 | –
47 | > 25 | C=C1C[C@@]23CC[C@H]4[C@@](C)(CCC[C@@]4(C)C(=O)OC[Si](C)(C)C)[C@@H]2CC[C@@H]1C3 | 95 | –
48 | 5 | C=C1C[C@@]23CC[C@@H]4[C@](C)(C(=O)OC)CCC[C@@]4(C)C2=CC[C@@H]1C3 [GRANDIFLORENIC ACID METHYL ESTER] | 100 | Dose-dependent effect
49 | 14 | COC(=O)[C@]1(C)CCC[C@@]2(C)[C@@H]3CC[C@@H]4C[C@@]3(CC[C@@H]21)[C@H]1O[C@@]41C | 95 | –
